From publication PMC3776227 (Biochemical Pharmacology, 2013)

What was measured:
α1β1 GABAA receptors = α1β1 GABAA receptors (Rattus norvegicus, UniProt P15431+P62813); assay: IGABA modulation, two-microelectrode voltage clamp, Xenopus oocytes, α1β1; format: cell-based
Method in brief: (§1)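 Rat GABAA subunit cRNAs were injected into stage V–VI Xenopus oocytes (10–50 nl, about 300–3000 pg/nl): α1β1 at 3:1, other αβ pairs at 1:1, and γ2S-containing receptors at α:β:γ 1:1:10. Oocytes were kept 24–48 h at 18 °C in ND96 with penicillin/streptomycin. Two-electrode voltage clamp was run at −70 mV in HEPES-buffered bath (pH 7,4).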

α1β2 GABAA receptors = α1β2 GABAA receptors (Rattus norvegicus, UniProt P62813+P63138); assay: IGABA modulation, two-microelectrode voltage clamp, Xenopus oocytes, α1β2; format: cell-based
Sequence of α1β2 GABAA receptors (P62813 28-455): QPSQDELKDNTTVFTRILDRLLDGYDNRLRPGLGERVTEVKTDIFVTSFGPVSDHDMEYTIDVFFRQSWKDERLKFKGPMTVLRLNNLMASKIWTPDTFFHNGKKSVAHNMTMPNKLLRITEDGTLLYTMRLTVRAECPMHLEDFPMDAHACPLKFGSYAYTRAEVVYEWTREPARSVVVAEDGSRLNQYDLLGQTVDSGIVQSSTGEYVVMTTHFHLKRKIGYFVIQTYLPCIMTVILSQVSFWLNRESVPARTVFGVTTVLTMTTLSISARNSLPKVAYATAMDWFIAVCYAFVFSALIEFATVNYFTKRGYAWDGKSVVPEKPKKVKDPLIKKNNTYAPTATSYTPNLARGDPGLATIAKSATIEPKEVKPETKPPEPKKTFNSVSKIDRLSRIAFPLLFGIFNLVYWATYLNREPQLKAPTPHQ
Sequence of α1β2 GABAA receptors (P63138 25-474 limits assumed): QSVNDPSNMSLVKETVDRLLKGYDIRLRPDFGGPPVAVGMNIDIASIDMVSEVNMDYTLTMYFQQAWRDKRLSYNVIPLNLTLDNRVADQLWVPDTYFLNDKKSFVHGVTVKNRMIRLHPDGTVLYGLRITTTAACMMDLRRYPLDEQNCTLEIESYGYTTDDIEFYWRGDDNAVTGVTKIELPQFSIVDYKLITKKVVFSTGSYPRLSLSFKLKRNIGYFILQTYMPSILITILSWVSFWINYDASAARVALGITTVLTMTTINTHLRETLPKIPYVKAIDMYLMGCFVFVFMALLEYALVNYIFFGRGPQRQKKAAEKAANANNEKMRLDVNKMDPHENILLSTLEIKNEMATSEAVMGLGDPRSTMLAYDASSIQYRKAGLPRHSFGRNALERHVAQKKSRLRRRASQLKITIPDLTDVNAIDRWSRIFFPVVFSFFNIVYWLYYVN
Method in brief: as §1

α1β3 GABAA receptors = α1β3 GABAA receptors (Rattus norvegicus, UniProt P62813+P63079); assay: IGABA modulation, two-microelectrode voltage clamp, Xenopus oocytes, α1β3; format: cell-based
Sequence of α1β3 GABAA receptors (P62813 28-455): as the sequence (P62813 28-455) above
Sequence of α1β3 GABAA receptors (P63079 26-473): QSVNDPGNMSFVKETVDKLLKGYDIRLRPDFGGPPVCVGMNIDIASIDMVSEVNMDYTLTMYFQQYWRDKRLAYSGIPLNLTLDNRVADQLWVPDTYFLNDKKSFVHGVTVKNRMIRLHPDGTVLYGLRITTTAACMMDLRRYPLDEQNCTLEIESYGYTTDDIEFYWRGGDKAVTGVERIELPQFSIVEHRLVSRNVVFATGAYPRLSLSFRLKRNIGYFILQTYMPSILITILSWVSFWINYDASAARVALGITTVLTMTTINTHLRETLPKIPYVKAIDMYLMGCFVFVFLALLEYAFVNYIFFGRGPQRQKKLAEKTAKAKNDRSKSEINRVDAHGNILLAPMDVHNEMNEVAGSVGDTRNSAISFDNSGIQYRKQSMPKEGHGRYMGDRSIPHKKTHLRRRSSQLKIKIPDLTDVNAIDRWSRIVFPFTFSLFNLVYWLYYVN
Method in brief: as §1

α2β2 GABAA receptors = α2β2 GABAA receptors (Rattus norvegicus, UniProt P23576+P63138); assay: IGABA modulation, two-microelectrode voltage clamp, Xenopus oocytes, α2β2; format: cell-based
Sequence of α2β2 GABAA receptors (P23576 29-451): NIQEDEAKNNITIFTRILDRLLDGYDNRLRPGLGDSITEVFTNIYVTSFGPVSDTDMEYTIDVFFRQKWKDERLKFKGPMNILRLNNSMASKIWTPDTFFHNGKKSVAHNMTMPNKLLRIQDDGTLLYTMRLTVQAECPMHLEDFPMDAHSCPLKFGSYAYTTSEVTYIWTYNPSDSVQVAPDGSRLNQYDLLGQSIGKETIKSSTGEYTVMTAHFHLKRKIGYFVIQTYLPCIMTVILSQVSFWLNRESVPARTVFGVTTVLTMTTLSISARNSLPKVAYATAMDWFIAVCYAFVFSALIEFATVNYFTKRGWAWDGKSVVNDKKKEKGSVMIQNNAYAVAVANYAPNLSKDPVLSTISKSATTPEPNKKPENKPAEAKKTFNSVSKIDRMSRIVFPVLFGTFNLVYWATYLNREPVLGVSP
Sequence of α2β2 GABAA receptors (P63138 25-474 limits assumed): as the sequence (P63138 25-474 limits assumed) above
Method in brief: as §1

α3β2 GABAA receptors [1] = target: T1, α3β2 GABAA receptors (Rattus norvegicus, UniProt P20236+P63138); assay: IGABA modulation, two-microelectrode voltage clamp, Xenopus oocytes, α3β2; format: cell-based
T1 sequence (P20236 29-493): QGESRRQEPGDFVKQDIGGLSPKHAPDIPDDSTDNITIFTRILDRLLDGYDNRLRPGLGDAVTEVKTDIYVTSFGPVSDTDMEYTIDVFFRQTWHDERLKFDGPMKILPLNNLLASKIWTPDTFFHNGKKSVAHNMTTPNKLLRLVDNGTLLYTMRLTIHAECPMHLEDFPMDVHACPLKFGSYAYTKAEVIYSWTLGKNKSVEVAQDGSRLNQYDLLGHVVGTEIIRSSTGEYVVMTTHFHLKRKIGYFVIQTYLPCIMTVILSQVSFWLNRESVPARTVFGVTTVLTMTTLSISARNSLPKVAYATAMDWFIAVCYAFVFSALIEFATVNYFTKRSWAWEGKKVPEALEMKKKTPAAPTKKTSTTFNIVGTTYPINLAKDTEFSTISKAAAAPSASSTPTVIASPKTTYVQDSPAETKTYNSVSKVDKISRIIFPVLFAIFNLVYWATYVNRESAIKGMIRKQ
T1 sequence (P63138 25-474 limits assumed): as the sequence (P63138 25-474 limits assumed) above
Method in brief: as §1

α5β2 GABAA receptors = α5β2 GABAA receptors (Rattus norvegicus, UniProt P19969+P63138); assay: IGABA modulation, two-microelectrode voltage clamp, Xenopus oocytes, α5β2; format: cell-based
Sequence of α5β2 GABAA receptors (P19969 26-464): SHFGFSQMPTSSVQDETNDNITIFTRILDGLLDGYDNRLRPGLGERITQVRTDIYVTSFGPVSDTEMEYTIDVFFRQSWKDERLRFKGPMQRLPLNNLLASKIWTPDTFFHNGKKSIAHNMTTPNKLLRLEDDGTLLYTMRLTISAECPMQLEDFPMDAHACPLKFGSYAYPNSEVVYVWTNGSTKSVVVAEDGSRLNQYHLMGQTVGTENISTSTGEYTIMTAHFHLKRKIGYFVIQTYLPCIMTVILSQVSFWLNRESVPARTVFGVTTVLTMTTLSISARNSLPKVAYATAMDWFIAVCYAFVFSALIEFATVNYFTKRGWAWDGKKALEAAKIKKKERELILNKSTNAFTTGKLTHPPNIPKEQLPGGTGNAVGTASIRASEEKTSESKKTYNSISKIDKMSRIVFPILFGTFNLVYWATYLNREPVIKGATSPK
Sequence of α5β2 GABAA receptors (P63138 25-474 limits assumed): as the sequence (P63138 25-474 limits assumed) above
Method in brief: as §1

TRPV1 channels = TRPV1 channels (Rattus norvegicus, UniProt O35433); assay: TRPV1 activation, two-microelectrode voltage clamp, Xenopus oocytes; format: cell-based
Sequence of TRPV1 channels (O35433 whole entry, the tested form may be a part): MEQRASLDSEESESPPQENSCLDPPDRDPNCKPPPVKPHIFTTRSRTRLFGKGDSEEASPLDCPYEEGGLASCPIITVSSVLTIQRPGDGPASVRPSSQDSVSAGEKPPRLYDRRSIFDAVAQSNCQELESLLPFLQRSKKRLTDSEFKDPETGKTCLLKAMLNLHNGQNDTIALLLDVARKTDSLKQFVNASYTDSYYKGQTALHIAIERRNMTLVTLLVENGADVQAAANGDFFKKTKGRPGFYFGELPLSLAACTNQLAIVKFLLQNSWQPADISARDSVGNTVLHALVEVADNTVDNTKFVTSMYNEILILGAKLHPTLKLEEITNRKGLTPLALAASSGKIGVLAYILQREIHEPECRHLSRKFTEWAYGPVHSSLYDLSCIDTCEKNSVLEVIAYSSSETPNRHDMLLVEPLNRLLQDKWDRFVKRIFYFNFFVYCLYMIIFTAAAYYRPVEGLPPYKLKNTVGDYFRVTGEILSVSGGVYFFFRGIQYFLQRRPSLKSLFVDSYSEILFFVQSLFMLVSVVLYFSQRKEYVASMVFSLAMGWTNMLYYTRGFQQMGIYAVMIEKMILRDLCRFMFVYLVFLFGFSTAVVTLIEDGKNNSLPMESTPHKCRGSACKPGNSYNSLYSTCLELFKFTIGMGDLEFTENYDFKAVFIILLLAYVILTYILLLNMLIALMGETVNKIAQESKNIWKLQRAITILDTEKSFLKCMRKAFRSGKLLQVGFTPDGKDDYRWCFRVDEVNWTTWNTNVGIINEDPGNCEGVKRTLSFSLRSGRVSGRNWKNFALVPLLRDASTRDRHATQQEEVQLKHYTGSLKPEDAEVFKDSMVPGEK
Method in brief: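 Rat TRPV1 cRNA was injected into Xenopus oocytes, which were stored 24–48 h at 18 °C. Two-electrode voltage clamp was run at −60 mV. Test compound (3–300 μM) was applied by fast perfusion. Peak inward current was normalised to a preceding 300 μM control response to the parent test compound in the same cell. Hill fit; n = 3–10 cells.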

α3β2 GABAA receptors [2] = target: T1, α3β2 GABAA receptors; assay: Shift of the GABA concentration-response curve by 100 μM compound; format: cell-based; conditions: enhancement not significant (p > 0.05)
GABAA receptors = assay: Direct activation of GABAA receptors in the absence of GABA; format: cell-based, rat; conditions: up to 300 μM, no GABA
C57BL/6N mice [3] = assay: Measurement of body temperature; format: in vivo; conditions: 3 h after injection, control 36.10 ± 0.10 °C
C57BL/6N mice [4] = assay: Open Field Test; format: in vivo
Method in brief: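 Male C57BL/6N mice (3–6 months) were dosed i.p. with test compound or vehicle (saline, 10% DMSO, 3% Tween 80, pH 7.4) 30 min before testing. Ambulation was tracked by infrared for 10 min in a 50 × 50 × 50 cm box at 150 lx, starting in the centre. Zones: border ≤8 cm from wall, centre 20 × 20 cm. ≥8 mice; ANOVA with Bonferroni.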

C57BL/6N mice [5] = assay: Elevated Plus Maze Test; format: in vivo
Method in brief: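 Test compound or vehicle (saline, 10% DMSO, 3% Tween 80, pH 7.4) was injected i.p. into male C57BL/6N mice (3–6 months) 30 min before a 5-min elevated plus maze trial. The maze stood 1 m high with 30 × 5 cm arms and 20 cm closed-arm walls, lit at 180 lx. Mice started in the centre facing an open arm; scoring was automated by video. ≥9 mice; ANOVA with Bonferroni.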

C57BL/6N mice [6] = assay: Seizure threshold, pentylentetrazole; format: in vivo; conditions: for Seizure threshold (PTZ dose): 30 min before PTZ, control 39.4 ± 2.8
α1β2γ2S GABAA receptors = α1β2γ2S GABAA receptors (Rattus norvegicus, UniProt P62813+P63138); conditions: piperine data taken from the literature; cited from earlier work
Sequence of α1β2γ2S GABAA receptors (P62813 28-455): as the sequence (P62813 28-455) above
Sequence of α1β2γ2S GABAA receptors (P63138 25-474 limits assumed): as the sequence (P63138 25-474 limits assumed) above
Sequence of α1β2γ2S GABAA receptors (P18508 39-466 partner): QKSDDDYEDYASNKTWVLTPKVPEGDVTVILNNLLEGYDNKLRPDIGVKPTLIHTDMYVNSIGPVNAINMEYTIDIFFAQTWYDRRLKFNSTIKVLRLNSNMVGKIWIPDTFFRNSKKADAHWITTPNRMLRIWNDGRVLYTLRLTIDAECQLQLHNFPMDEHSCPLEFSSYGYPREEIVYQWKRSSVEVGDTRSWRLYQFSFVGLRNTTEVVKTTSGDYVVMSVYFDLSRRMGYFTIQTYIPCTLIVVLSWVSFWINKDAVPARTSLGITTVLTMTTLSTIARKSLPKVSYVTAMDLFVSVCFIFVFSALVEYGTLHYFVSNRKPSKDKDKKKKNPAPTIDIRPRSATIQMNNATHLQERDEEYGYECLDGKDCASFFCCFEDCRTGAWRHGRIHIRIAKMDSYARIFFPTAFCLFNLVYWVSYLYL

[7] = read-out: Maximum stimulation of IGABA at EC3–7

Sequence of α1β1 GABAA receptors (P62813 28-455): as the sequence (P62813 28-455) above
Sequence of α1β1 GABAA receptors (P15431 26-474): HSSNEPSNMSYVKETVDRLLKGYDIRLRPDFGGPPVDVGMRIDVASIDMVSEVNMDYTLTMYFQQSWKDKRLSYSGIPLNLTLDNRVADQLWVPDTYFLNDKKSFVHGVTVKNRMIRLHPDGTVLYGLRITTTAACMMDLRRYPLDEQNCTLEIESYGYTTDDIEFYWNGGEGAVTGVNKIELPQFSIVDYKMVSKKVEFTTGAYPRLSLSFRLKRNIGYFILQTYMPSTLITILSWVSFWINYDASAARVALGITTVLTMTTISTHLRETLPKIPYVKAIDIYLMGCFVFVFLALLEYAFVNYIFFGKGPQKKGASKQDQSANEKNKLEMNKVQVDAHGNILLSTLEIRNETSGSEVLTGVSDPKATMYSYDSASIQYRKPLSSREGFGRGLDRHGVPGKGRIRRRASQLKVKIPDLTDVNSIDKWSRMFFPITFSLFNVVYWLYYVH

Compound: O=C(/C=C/C=C/c1ccc2c(c1)OCO2)N1CCCCC1 [Piperine, 1-piperoylpiperidine]
- EC50 (α1β1 GABAA receptors): 57.6 ± 4.2 µM
- Emax (α1β1 GABAA receptors; [7]): 171 ± 22%
- Hill coefficient (nH) (α1β1 GABAA receptors; α1β1, GABA EC3–7): 1.4 ± 0.2
- EC50 (α1β2 GABAA receptors): 50 ± 7.9 µM
- Emax (α1β2 GABAA receptors; [7]): 271 ± 36%
- Hill coefficient (nH) (α1β2 GABAA receptors; α1β2, GABA EC3–7): 1.5 ± 0.3
- EC50 (α1β3 GABAA receptors): 48.3 ± 7.3 µM
- Emax (α1β3 GABAA receptors; [7]): 332 ± 64%
- Hill coefficient (nH) (α1β3 GABAA receptors; α1β3, GABA EC3–7): 1.5 ± 0.3
- EC50 (α2β2 GABAA receptors): 42.8 ± 17.6 µM
- Emax (α2β2 GABAA receptors; [7]): 248 ± 48%
- Hill coefficient (nH) (α2β2 GABAA receptors; α2β2, GABA EC3–7): 1.9 ± 0.5
- EC50 (α3β2 GABAA receptors [1]): 59.6 ± 12.3 µM
- Emax (α3β2 GABAA receptors [1]; [7]): 375 ± 51%
- Hill coefficient (nH) (α3β2 GABAA receptors [1]; α3β2, GABA EC3–7): 1.4 ± 0.2
- EC50 (α5β2 GABAA receptors): 47.5 ± 17.9 µM
- Emax (α5β2 GABAA receptors; [7]): 136 ± 22%
- Hill coefficient (nH) (α5β2 GABAA receptors; α5β2, GABA EC3–7): 1.7 ± 0.4
- EC50 (TRPV1 channels): 33.3 ± 0.1 µM
- Hill coefficient of TRPV1 activation (TRPV1 channels; 3–300 μM): 4.1 ± 0.1
- Activation of TRPV1 receptors (inward currents) (TRPV1 channels; oocytes expressing TRPV1, up to 300 μM): induced marked inward currents
- IGABA,max in the presence of compound (α3β2 GABAA receptors [2]): 123 ± 3%
- Activation of GABAA receptors in the absence of GABA (GABAA receptors): Neither piperine nor SCT-66 (up to 300 μM) activated GABAA receptors
- Body temperature (C57BL/6N mice [3]; 10 mg/kg bodyweight i.p.): 34.86 ± 0.29 °C
- Body temperature (C57BL/6N mice [3]; 30 mg/kg bodyweight i.p.): 30.37 ± 0.84 °C
- Total distance travelled (OF) (C57BL/6N mice [4]; 30 mg/kg bodyweight i.p., 30 min before test, 10 min test, control 39.3 ± 1.9 m): 21.0 ± 3.7 m
- Reduction of ambulation compared to control (OF) (C57BL/6N mice [4]; 30 mg/kg i.p.): approximately 50%
- Doses with significant reduction of ambulation (OF) (C57BL/6N mice [4]; i.p., 30 min before test): ≥ 3 mg/kg bodyweight
- Time spent in the open arms (OA) in % of total time (EPM) (C57BL/6N mice [5]; 0.1 mg/kg bodyweight i.p., vs saline-treated control): did not significantly differ
- Time spent in the open arms (OA) in % of total time (EPM) (C57BL/6N mice [5]; 0.3 mg/kg bodyweight i.p., 30 min before test, control 28.6 ± 2.1%): 43.0 ± 4.2%
- Effect on ambulation (EPM total distance) (C57BL/6N mice [5]; 1 mg/kg bodyweight i.p.): significantly reduced ambulation
- Time spent in the open arms (OA) in % of total time (EPM) (C57BL/6N mice [5]; 1 mg/kg bodyweight i.p., 30 min before test, control 28.6 ± 2.1%): 45.7 ± 6.3%
- Number of closed arm (CA) entries (EPM) (C57BL/6N mice [5]; doses ≥0.3 mg/kg bodyweight i.p.): dropped significantly
- Seizure threshold (PTZ dose) (C57BL/6N mice [6]; 3 mg/kg bodyweight i.p.): 46.2 ± 5.4 mg/kg bodyweight PTZ
- Seizure threshold (PTZ dose) (C57BL/6N mice [6]; 30 mg/kg bodyweight i.p.): 30.3 ± 3.4 mg/kg bodyweight PTZ
- Effect on seizure threshold (C57BL/6N mice [6]; doses below 3 mg/kg bodyweight i.p.): did not affect seizure threshold
- Vasodilatory effects during PTZ tail-vein infusion (C57BL/6N mice [6]; doses of 10–30 mg/kg, data not shown): observed vasodilatory effects
- EC50 (α1β2γ2S GABAA receptors): 52.4 ± 9.4 µM
- IGABA,max (α1β2γ2S GABAA receptors): 302 ± 27%
